# Laboratory results as given in ChEMBL document CHEMBL4382261, “Onydecalins, Fungal Polyketides with Anti- Histoplasma and Anti-TRP Activity” (J Nat Prod, 2018).
# pIC50: −log10 of the molar value. Activity calls are given as the source filed them. No cut-off for these calls is given here.
# Key:
# [1] = biological target: Transient receptor potential cation channel subfamily V member 1 (Homo sapiens, UniProt Q8NER1); test: Antagonist activity at human TRPV1 channel expressed in human BEAS2B cells assessed as inhibition of […] by Fluo-4-AM dye based fluorescence assay; format: cell-based
# Chain of Transient receptor potential cation channel subfamily V member 1 (Q8NER1 whole entry): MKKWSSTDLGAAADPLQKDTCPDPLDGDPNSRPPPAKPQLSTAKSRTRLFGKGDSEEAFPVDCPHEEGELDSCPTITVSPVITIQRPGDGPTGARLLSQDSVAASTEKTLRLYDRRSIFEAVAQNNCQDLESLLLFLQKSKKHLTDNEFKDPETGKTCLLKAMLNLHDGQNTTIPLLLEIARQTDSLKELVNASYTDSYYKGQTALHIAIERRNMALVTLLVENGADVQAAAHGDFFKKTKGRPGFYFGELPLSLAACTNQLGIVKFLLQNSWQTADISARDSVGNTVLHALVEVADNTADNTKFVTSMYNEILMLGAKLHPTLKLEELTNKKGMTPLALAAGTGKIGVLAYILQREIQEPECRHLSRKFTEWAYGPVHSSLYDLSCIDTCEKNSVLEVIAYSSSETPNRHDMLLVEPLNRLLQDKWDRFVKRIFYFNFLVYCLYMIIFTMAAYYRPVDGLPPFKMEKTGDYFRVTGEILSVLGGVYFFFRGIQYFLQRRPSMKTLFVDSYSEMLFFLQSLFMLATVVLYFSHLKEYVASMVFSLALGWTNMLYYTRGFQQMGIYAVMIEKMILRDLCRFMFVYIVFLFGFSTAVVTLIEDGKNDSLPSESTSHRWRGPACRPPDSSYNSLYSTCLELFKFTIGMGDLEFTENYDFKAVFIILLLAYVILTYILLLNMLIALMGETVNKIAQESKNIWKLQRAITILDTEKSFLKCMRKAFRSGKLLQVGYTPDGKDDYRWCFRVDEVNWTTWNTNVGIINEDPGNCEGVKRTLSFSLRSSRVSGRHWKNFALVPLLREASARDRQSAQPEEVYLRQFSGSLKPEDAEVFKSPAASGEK
# [2] = biological target: Transient receptor potential cation channel subfamily V member 4 (Homo sapiens, UniProt Q9HBA0); test: Antagonist activity at human TRPV4 channel expressed in HEK293 cells assessed as inhibition of GSK1016790A-induced calcium flux by Fluo-4-AM dye based fluorescence assay; format: cell-based
# Chain of Transient receptor potential cation channel subfamily V member 4 (Q9HBA0 whole entry): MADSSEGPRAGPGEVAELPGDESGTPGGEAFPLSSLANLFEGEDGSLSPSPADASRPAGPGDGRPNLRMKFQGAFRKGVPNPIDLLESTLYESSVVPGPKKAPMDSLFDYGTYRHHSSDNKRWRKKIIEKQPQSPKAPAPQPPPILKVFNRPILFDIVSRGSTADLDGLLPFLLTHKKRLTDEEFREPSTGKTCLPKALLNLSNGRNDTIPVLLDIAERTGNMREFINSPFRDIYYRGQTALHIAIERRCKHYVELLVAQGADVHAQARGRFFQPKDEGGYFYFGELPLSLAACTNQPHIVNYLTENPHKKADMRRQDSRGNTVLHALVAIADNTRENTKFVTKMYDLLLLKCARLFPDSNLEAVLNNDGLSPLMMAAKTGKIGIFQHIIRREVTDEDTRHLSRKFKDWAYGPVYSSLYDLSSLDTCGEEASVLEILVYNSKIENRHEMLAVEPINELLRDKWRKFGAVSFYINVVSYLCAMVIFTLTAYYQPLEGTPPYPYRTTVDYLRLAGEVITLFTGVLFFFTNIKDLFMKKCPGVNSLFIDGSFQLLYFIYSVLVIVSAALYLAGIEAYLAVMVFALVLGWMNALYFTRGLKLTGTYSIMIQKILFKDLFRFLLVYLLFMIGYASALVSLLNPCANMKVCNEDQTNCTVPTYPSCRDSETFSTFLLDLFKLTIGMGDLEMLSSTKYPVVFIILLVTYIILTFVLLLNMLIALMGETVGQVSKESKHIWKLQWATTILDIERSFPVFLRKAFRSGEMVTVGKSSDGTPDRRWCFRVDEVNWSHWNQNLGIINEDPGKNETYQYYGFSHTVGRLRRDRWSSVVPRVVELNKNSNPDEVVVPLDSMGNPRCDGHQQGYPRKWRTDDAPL
# Summary of the method: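 HEK-293 cells stably overexpressing human TRPV4 were loaded with Fluo-4 AM for 60 min at 37 °C. Compounds were preincubated 30 min in LHC-9 containing 1 mM probenecid and 0.75 mM trypan red. GSK1016790A 0.03 µM was the agonist. Fluorescence change was normalized to the maximal agonist response, and IC50 came from 8-point curves with n=2–3.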
# [3] = test system: Histoplasma capsulatum; test: Antifungal activity against Histoplasma capsulatum G217B after 10 to 14 days by microscopic method; format: functional
# Summary of the method: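 G217B yeast-phase cells were grown in brain-heart infusion for 3 days at 37 °C under 5% CO2, then used at 1×10⁴ cells/mL final in RPMI. Twofold dilutions were tested at 64 to 0.125 µg/mL final; itraconazole (16 µg/mL downward) and amphotericin B (16 to 0.008 µg/mL) were diluted similarly. Plates were incubated 10–14 days at 37 °C under 5% CO2, with vehicle controls.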
# [4] = test system: Candida albicans; test: Antifungal activity against Candida albicans SC5314 at 0.25 to 64 ug/ml after 48 hrs by microscopic method; format: functional, organism-based
# Summary of the method: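 SC5314 yeast grown overnight in YPD at 30 °C were counted by hemocytometer and used at 1×10⁴ cells/mL final in YPD. Twofold compound dilutions from DMSO stocks were tested at 64 to 0.125 µg/mL final, incubated 48 h at 30 °C, with DMSO-only and untreated controls.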
# [5] = test system: Aspergillus fumigatus; test: Antifungal activity against Aspergillus fumigatus Af293 at 0.25 to 64 ug/ml after 48 hrs by microscopic method; format: functional, organism-based
# Summary of the method: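 Af293 spores in RPMI with 0.1% Tween-80 were counted by hemocytometer and used at 1×10⁴ spores/mL final. Twofold compound dilutions in RPMI from DMSO stocks were tested at 64 to 0.125 µg/mL final in 96-well plates at 37 °C for 48 h, alongside DMSO-only and untreated controls.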
# [6] = biological target: Transient receptor potential cation channel subfamily M member 8 (Homo sapiens, UniProt Q7Z2W7); test: Antagonist activity at human TRPM8 channel expressed in HEK293 cells assessed as inhibition of icilin-induced calcium flux by Fluo-4-AM dye based fluorescence assay; format: cell-based
# Chain of Transient receptor potential cation channel subfamily M member 8 (Q7Z2W7 whole entry): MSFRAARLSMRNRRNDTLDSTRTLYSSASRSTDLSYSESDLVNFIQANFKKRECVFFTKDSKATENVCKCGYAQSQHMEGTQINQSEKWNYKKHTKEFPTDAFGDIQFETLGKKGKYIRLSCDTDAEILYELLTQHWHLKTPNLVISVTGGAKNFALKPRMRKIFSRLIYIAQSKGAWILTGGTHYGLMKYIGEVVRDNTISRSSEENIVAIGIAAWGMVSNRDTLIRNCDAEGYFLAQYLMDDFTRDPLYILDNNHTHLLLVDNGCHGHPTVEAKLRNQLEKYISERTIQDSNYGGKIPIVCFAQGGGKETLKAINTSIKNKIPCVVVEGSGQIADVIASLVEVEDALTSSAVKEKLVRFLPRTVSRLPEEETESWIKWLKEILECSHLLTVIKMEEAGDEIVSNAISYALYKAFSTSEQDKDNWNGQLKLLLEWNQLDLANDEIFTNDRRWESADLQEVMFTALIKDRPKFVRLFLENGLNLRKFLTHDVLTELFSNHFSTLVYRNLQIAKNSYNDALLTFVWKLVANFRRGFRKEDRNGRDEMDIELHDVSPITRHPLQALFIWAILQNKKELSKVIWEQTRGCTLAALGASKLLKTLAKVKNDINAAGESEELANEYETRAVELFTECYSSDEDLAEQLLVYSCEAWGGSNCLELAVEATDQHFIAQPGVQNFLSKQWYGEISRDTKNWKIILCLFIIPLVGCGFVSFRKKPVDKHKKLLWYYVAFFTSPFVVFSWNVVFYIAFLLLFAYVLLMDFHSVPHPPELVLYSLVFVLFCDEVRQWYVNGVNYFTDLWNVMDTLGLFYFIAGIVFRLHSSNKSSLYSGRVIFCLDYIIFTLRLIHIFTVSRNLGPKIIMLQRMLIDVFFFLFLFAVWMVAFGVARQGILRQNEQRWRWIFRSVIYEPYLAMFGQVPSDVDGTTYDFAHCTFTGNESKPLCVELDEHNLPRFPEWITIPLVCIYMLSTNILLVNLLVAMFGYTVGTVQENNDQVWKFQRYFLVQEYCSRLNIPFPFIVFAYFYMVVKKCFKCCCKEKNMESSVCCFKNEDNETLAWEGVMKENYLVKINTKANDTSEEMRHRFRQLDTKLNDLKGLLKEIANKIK
# Summary of the method: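 Stable human TRPM8 HEK-293 cells, grown in DMEM:F12 with 5% FBS and Geneticin on gelatin-coated plates, were loaded with Fluo-4 AM for 60 min at 37 °C. Compounds were added 30 min before reading in LHC-9 with 1 mM probenecid and 0.75 mM trypan red. Icilin 50 µM was the agonist. Signal was normalized to the maximal agonist response, and IC50 came from 8-point curves with n=2–3.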
SMILES,pIC50 [1],pIC50 [2],MIC [3] [µg/mL],Activity [4],Activity [5],pIC50 [6]
C/C=C(\C)[C@H]1C(C)=C[C@H]2C[C@@H](C)C[C@@H](C(=O)O)[C@@H]2[C@@]1(C)C(=O)c1cccnc1,4.09,4.34,> 64,inactive,inactive,–
C/C=C(\C)[C@H]1C(C)=C[C@H]2C[C@@H](C)C[C@@H](C(=O)O)[C@@H]2[C@@]1(C)C(=O)CCO,–,–,> 64,inactive,inactive,4.73
C/C=C(\C)[C@H]1C(C)=C[C@H]2C[C@@H](C)C[C@H]3C(O)=C(C=O)C(=O)[C@]1(C)[C@H]23,–,–,2,inactive,inactive,–
C/C=C(\C)[C@H]1C(C)=C[C@H]2C[C@@H](C)C[C@H]3C(=O)/C(=C\NCCO)C(=O)[C@]1(C)[C@H]23,–,–,16,inactive,inactive,4.21
C[C@@H]1[C@H](O)[C@@H](C)/C=C/C=C/C=C/C=C/C=C/C=C/C=C/[C@H](O[C@@H]2O[C@H](C)[C@@H](O)[C@H](N)[C@@H]2O)C[C@@H]2O[C@](O)(C[C@@H](O)C[C@@H](O)[C@H](O)CC[C@@H](O)C[C@@H](O)CC(=O)O[C@H]1C)C[C@H](O)[C@H]2C(=O)O [AMPHOTERICIN B],–,–,0.5,–,–,–
CCC(C)n1ncn(-c2ccc(N3CCN(c4ccc(OCC5COC(Cn6cncn6)(c6ccc(Cl)cc6Cl)O5)cc4)CC3)cc2)c1=O (stereo not drawn) [ITRACONAZOLE],–,–,0.001,–,–,–
